pKi: −log10 of the molar value. Active and inactive are the calls of the source. The calls are words filed in the database; no cut-off is given here.
Columns and labels:
[1] = target: T1, Melatonin receptor type 1B (Homo sapiens, UniProt P49286); experiment: Displacement of 2-[125I]iodomelatonin from human MT2 receptor expressed in CHO cells; assay type: cell-based; conditions: for pKi: read-out: Ki; for Ki: read-out: pKi (converted)
T1 sequence (P49286 whole entry): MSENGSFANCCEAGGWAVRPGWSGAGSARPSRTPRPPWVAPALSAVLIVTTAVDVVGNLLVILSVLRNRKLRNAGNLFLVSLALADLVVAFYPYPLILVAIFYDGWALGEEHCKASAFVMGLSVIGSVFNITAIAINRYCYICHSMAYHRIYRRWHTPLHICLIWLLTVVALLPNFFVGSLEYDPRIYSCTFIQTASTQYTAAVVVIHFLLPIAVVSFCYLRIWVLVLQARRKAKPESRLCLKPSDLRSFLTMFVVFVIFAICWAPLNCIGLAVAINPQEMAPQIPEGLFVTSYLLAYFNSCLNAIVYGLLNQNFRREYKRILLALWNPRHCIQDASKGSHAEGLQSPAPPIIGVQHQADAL

[2] = target: T2, Melatonin receptor type 1A (Homo sapiens, UniProt P48039); experiment: Displacement of 2-[125I]iodomelatonin from human MT1 receptor expressed in CHO cells; assay type: cell-based; conditions: for pKi: read-out: Ki; for Ki: read-out: pKi (converted)
[3] = species on record: Homo sapiens; experiment: Selectivity ratio of Ki for human MT1 receptor to Ki for human MT2 receptor
Outline: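 Whole-cell competition binding used lifted human MT1- or MT2-CHO cells with 80-100 pM 2-[125I]iodomelatonin and test compound (1 pM to 1 µM), 1 h at 25 °C, stopped with cold 50 mM Tris-HCl pH 7.4. Ki came from IC50 by Cheng-Prusoff, mean of three determinations. The ratio is Ki MT1 / Ki MT2.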

[4] = target: T3, Melatonin receptor type 1B (Homo sapiens) (UniProt P49286); experiment: Activity at human MT2 receptor expressed in CHO cells assessed as increase in potency of melatonin to inhibit forskolin-induced cAMP accumulation at 100 nM; assay type: functional, cell-based
T3 sequence (whole entry): T1 sequence (P49286 whole entry)

[5] = target: T2, Melatonin receptor type 1A; experiment: Activity at low-affinity binding site of human MT1 receptor expressed in CHO cells assessed as increase in potency of melatonin to inhibit forskolin-induced cAMP accumulation at 10 to 100 nM; assay type: functional, cell-based
[6] = target: T2, Melatonin receptor type 1A; experiment: Antagonist activity at human MT1 receptor expressed in CHO cells assessed as inhibition of forskolin-stimulated cAMP formation; assay type: functional, cell-based
Outline: (§1)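 In stable human MT1- or MT2-CHO cells replated in 24-well plates, cells were given 20 min at 37 °C in serum-free medium with 30 µM rolipram and 100 µM forskolin, plus a test compound concentration series within 10-14 to 10^-4 M. Rolipram alone gave basal and rolipram plus forskolin gave maximal accumulation. cAMP was read by EIA kit.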

[7] = target: T2, Melatonin receptor type 1A; experiment: Activity at high-affinity binding site of human MT1 receptor expressed in CHO cells assessed as decrease in potency of melatonin to inhibit forskolin-induced cAMP accumulation at 10 to 100 nM
[8] = target: T3, Melatonin receptor type 1B (Homo sapiens); experiment: Antagonist activity at human MT2 receptor expressed in CHO cells assessed as inhibition of forskolin-stimulated cAMP formation; assay type: functional, cell-based; outline: as §1
[9] = target: T3, Melatonin receptor type 1B (Homo sapiens); experiment: Activity at human MT2 receptor expressed in CHO cells assessed as increase in potency of melatonin to inhibit forskolin-induced cAMP accumulation at 10 nM; assay type: functional, cell-based
[10] = target: T3, Melatonin receptor type 1B (Homo sapiens); experiment: Activity at human MT2 receptor expressed in CHO cells assessed as inhibition of forskolin-stimulated cAMP formation at >10 nM; assay type: functional, cell-based; outline: as §1

T2 sequence (P48039 whole entry): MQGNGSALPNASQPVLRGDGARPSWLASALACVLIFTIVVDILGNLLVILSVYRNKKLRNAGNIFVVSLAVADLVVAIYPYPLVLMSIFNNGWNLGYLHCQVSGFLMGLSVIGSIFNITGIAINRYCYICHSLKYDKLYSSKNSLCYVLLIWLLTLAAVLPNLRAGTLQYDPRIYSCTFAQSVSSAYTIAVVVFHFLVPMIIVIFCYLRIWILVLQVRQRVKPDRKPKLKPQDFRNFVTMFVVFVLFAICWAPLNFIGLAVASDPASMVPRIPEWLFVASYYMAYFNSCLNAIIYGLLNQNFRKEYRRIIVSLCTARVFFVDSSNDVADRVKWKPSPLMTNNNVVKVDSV

pKi [1]	pKi [2]	Structure (SMILES)	further results
8.05		CCC(=O)NCc1cc2c(OC)cccc2n1Cc1ccc(Cl)cc1	
9.34	7.23	CCC(=O)NC1Cc2ccccc2C(c2ccccc2)C1 (stereo not drawn)	
8.96	7.00	COc1ccc2[nH]c(CN3CCc4ccccc43)c(CCNC(C)=O)c2c1	Ratio Ki [3]: 91; Activity [4]: Active; Activity [5]: Active; Activity [6]: Active; Ki [2]: 115 nM; Activity [7]: Active; Activity [8]: Active; Activity [9]: Active; Ki [1]: 1.17 nM
7.52	7.07	COc1ccc2[nH]c(CN3CCc4cc(Br)ccc43)c(CCNC(C)=O)c2c1	
7.85	6.83	COc1ccc2[nH]c(CN3c4ccccc4CC3C)c(CCNC(C)=O)c2c1 (stereo not drawn)	Ratio Ki [3]: 11
7.84	7.42	CCC(=O)NCCc1c(CN2CCc3ccccc32)[nH]c2ccc(OC)cc12	
9.96	6.88	COc1cccc(C(CCNC(C)=O)c2ccc3ccccc3c2)c1 (stereo not drawn)	
6.93	6.97	COc1ccc2[nH]c(CN3CCc4ccc(N)cc43)c(CCNC(C)=O)c2c1	
7.58	6.52	COc1ccc2[nH]c(CN3CCc4ccc([N+](=O)[O-])cc43)c(CCNC(C)=O)c2c1	Ki [2]: 309 nM
7.60	6.92	COc1ccc2[nH]c(CN3CCCC3)c(CCNC(C)=O)c2c1	
9.60	7.57	COc1cccc(Cc2oc3ccc(OC)cc3c2CCNC(C)=O)c1	
9.05	6.10	COc1ccc2c(c1)[C@@H](CCNC(=O)C1CCC1)C[C@@H](c1ccccc1)C2	
9.80	8.85	CCC(=O)NCC1Cc2ccccc2Cc2ccc(OC)cc21 (stereo not drawn)	
		COc1ccc2c(c1)c(CCNC(C)=O)c1n2CC2Cc3ccccc3N2C1 (stereo not drawn)	Ki [2]: 302 nM; Ki [1]: 60.3 nM
		COc1ccc2c(c1)CC1Cn3c(c(CCNC(C)=O)c4cc(OC)ccc43)CN21 (stereo not drawn)	Ki [2]: 1780 nM
6.83	5.85	COc1ccc2[nH]c(CN3CCc4ccccc43)c(CCNC(=O)C3CCC3)c2c1	Activity [10]: Active; Activity [6]: Active; Ki [1]: 0.001 nM
7.82	7.39	COc1ccc2[nH]c(CN3CCc4cc(C)ccc43)c(CCNC(C)=O)c2c1	
8.60	6.64	COc1cccc(/C(=C/CNC(C)=O)c2ccccc2)c1	
8.10	7.39	CCCC(=O)NCCc1c(CN2c3ccccc3CC2C)[nH]c2ccc(OC)cc12 (stereo not drawn)	Ratio Ki [3]: 5
8.15	8.24	COc1ccc2c(c1)CCN2Cc1[nH]c2ccc(OC)cc2c1CCNC(C)=O	
